Assay type in all cases: functional
The subject of experiment [1] is Enterococcus avium. Nature of the experiment: Antibacterial activity against Enterococcus avium MB119 after 24 hrs by microdilution assay. Conditions: MB119, 24 h. A digest of the protocol:
(§1)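 Broth microdilution MIC against clinical or seawater-isolated strains (identified by standard procedures and MALDI-TOF), with compound solutions and testing as in earlier work. MIC reported in μg/mL and μM.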
For orientation: Broth dilution looks for growth in wells or tubes with falling amounts of substance.

Experiment [2] has as its system Staphylococcus capitis. Nature of the experiment: Antibacterial activity against Methicillin-resistant Staphylococcus capitis MB71 after 24 hrs by microdilution assay. The note with it: MB71, 24 h. The method, boiled down: (§2)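 Broth microdilution MIC, run as in an earlier cited report. Strains are clinical isolates identified by standard methods and MALDI-TOF; E. faecalis MB19 and MB51 are Ligurian seawater isolates. Highest concentration tested was 128 μg/mL. MICs are given in μg/mL and μM, with oxacillin and vancomycin as reference antibiotics.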

In experiment [3] the test system is Staphylococcus lugdunensis. Nature of the experiment: Antibacterial activity against Staphylococcus lugdunensis MB96 after 24 hrs by microdilution assay. The note with it: MB96, 24 h. The method, boiled down:
as §1

Experiment [4] has as its system Staphylococcus hominis. In words: Antibacterial activity against Methicillin-resistant Staphylococcus hominis MB124 after 24 hrs by microdilution assay. The note with it: MB124, 24 h. A digest of the protocol:
as §2

Experiment [5] relates to Enterococcus gallinarum. Nature of the experiment: Antibacterial activity against Vancomycin resistant Enterococcus gallinarum MB111 after 24 hrs by microdilution assay. Conditions: MB111, 24 h. The method, boiled down:
as §2

Experiment [6] concerns Enterococcus faecium. Nature of the experiment: Antibacterial activity against Enterococcus faecium MB2 after 24 hrs by microdilution assay. Conditions: MB2, 24 h. A digest of the protocol: as §1
The test system of experiment [7] is Enterococcus faecalis. In words: Antibacterial activity against Vancomycin resistant Enterococcus faecalis MB1 after 24 hrs by microdilution assay. The note with it: MB1, 24 h. A digest of the protocol:
as §2

Experiment [8] relates to Staphylococcus aureus. Nature of the experiment: Antibacterial activity against Methicillin-resistant Staphylococcus aureus MB188 after 24 hrs by microdilution assay. The note with it: MB188, 24 h. The method, boiled down: as §2
In experiment [9] the test system is Enterococcus faecalis. In words: Antibacterial activity against Enterococcus faecalis MB76 after 24 hrs by microdilution assay. Conditions: MB76, 24 h. The method, boiled down:
as §2

In experiment [10] the test system is Enterococcus faecium. In words: Antibacterial activity against Enterococcus faecium MB3 after 24 hrs by microdilution assay. Conditions: MB3, 24 h. A digest of the protocol:
as §1

For experiment [11], the system named is Staphylococcus simulans. Nature of the experiment: Antibacterial activity against Staphylococcus simulans MB94 after 24 hrs by microdilution assay. Conditions: MB94, 24 h. A digest of the protocol:
as §1

Experiment [12] relates to Staphylococcus epidermidis. In words: Antibacterial activity against Methicillin-resistant Staphylococcus epidermidis MB169 after 24 hrs by microdilution assay. The note with it: MB169, 24 h. The method, boiled down:
as §2

Experiment [13] deals with Staphylococcus warneri. Nature of the experiment: Antibacterial activity against Methicillin-resistant Staphylococcus warneri MB74 after 24 hrs by microdilution assay. The note with it: MB74, 24 h. The method, boiled down:
as §2

The subject of experiment [14] is Enterococcus faecium. In words: Antibacterial activity against Enterococcus faecium MB152 after 24 hrs by microdilution assay. The note with it: MB152, 24 h. A digest of the protocol: as §1
Experiment [15] relates to Staphylococcus saprophyticus. In words: Antibacterial activity against Staphylococcus saprophyticus MB41 after 24 hrs by microdilution assay. The note with it: MB41, 24 h. The method, boiled down: as §1
In experiment [16] the test system is Staphylococcus haemolyticus. In words: Antibacterial activity against Methicillin-resistant Staphylococcus haemolyticus MB115 after 24 hrs by microdilution assay. Conditions: MB115, 24 h. The method, boiled down: as §2
Experiment [17] has as its system Enterococcus durans. In words: Antibacterial activity against Enterococcus durans MB113 after 24 hrs by microdilution assay. Conditions: MB113, 24 h. The method, boiled down:
as §1

Experiment [18] concerns Enterococcus faecalis. In words: Antibacterial activity against Vancomycin resistant Enterococcus faecalis MB51 after 24 hrs by microdilution assay. Conditions: MB51, 24 h. The method, boiled down:
as §2

Experiment [19] has as its system Staphylococcus aureus. In words: Antibacterial activity against Methicillin-resistant Staphylococcus aureus MB18 after 24 hrs by microdilution assay. Conditions: MB18, 24 h. The method, boiled down:
as §2

The subject of experiment [20] is Staphylococcus epidermidis. Nature of the experiment: Antibacterial activity against Methicillin-resistant Staphylococcus epidermidis MB165 after 24 hrs by microdilution assay. Conditions: MB165, 24 h. A digest of the protocol: as §2
In experiment [21] the test system is Enterococcus casseliflavus. In words: Antibacterial activity against Vancomycin resistant Enterococcus casseliflavus MB159 after 24 hrs by microdilution assay. The note with it: MB159, 24 h. The method, boiled down:
as §2

The test system of experiment [22] is Enterococcus faecalis. Nature of the experiment: Antibacterial activity against Vancomycin resistant Enterococcus faecalis MB19 after 24 hrs by microdilution assay. Conditions: MB19, 24 h. The method, boiled down:
as §2

In the case of `COc1ccc(-c2cc(=O)c3c(OC)c(OC)c(OC)cc3o2)cc1OC` [SINENSETIN], the minimal inhibitory concentration (MIC) (usually the lowest concentration found to suppress growth) in experiment [1] was 344 µM; in experiment [2] it was 344 µM; in experiment [3] it was above 128 µg/mL; in experiment [4], 344 µM; in experiment [5], 172 µM; in experiment [6] it was 344 µM. For the same compound, the MIC in experiment [7] is 86 µM; in experiment [8] it was 344 µM; in [9], 344 µM; in [10], 344 µM; in experiment [11], above 128 µg/mL; in experiment [12], 344 µM. For the same compound, the MIC in [13] was 344 µM; in [14] it was 172 µM; in experiment [15], above 128 µg/mL; in experiment [16], above 128 µg/mL; in [17], 344 µM; in experiment [18], 172 µM. The minimum inhibitory concentration (MIC) is above 128 µg/mL in experiment [19], above 128 µg/mL in [20], 172 µM in experiment [21] and 344 µM in [22].
In the case of `CC1=CC(=O)O[C@@H]1C/C=C(\C)CC[C@@H]1[C@@]2(C)CCC[C@@](C)(CO)[C@@H]2[C@@H](O)C[C@@]1(C)O`, the MIC in experiment [1], in experiment [2], in [3], in experiment [4], in experiment [5] and in experiment [6] was above 128 µg/mL throughout. Further, the MIC in experiment [7], in experiment [8], in [9], in [10], in experiment [11] and in [12] was above 128 µg/mL in each case. In addition, the MIC in [13], in experiment [14], in [15], in [16], in [17] and in [18] was above 128 µg/mL in each case. In addition, the MIC in experiment [19], in experiment [20], in experiment [21] and in experiment [22] was above 128 µg/mL throughout.
Turning to `COC1O[C@H]2C[C@@](C)(O)[C@H](CC/C(C)=C/CC3OC(=O)C=C3C)[C@@]3(C)CCC[C@]1(C)[C@H]23` (some centres undefined), the minimal inhibitory concentration (MIC) was 296 µM in experiment [1]; 74.1 µM in [2]; 296 µM in experiment [3]; 148 µM in experiment [4]; 296 µM in experiment [5]; 296 µM in experiment [6]. The MIC in experiment [7] stood at 296 µM; in [8], 296 µM; in [9], 296 µM; in experiment [10] it was 296 µM; in experiment [11] it was 296 µM; in experiment [12], 148 µM. In addition, the minimum inhibitory concentration (MIC) in experiment [13] was determined as 148 µM; in experiment [14] it was 148 µM; in [15], 296 µM; in experiment [16], 296 µM; in [17], 296 µM; in [18], 296 µM. The MIC came to 296 µM in experiment [19], 148 µM in [20], 148 µM in [21] and 148 µM in [22].
For the compound `COc1ccc(-c2cc(=O)c3c(O)c(OC)c(OC)cc3o2)cc1O` [EUPATORIN], the MIC in experiment [1] was 186 µM; in experiment [2] it was above 128 µg/mL; in experiment [3] it was above 128 µg/mL; in experiment [4], above 128 µg/mL; in experiment [5], 186 µM; in [6] it was 372 µM. In addition, the MIC was 186 µM in [7]; above 128 µg/mL in experiment [8]; 186 µM in experiment [9]; above 128 µg/mL in [10]; above 128 µg/mL in experiment [11]; above 128 µg/mL in experiment [12]. The MIC in experiment [13] was above 128 µg/mL; in experiment [14] it was 372 µM; in experiment [15] it was above 128 µg/mL; in [16] it was above 128 µg/mL; in experiment [17], above 128 µg/mL; in experiment [18] it was 372 µM. Also, the MIC in [19] was above 128 µg/mL; in experiment [20], above 128 µg/mL; in [21] it was 372 µM; in experiment [22], 186 µM.
For the compound `COc1cc2oc(-c3ccc(O)cc3)cc(=O)c2c(O)c1OC` [CIRSIMARITIN], the MIC in experiment [1] was 204 µM; in [2] it was 407 µM; in experiment [3] it was 407 µM; in experiment [4], above 128 µg/mL; in [5], 102 µM; in [6], 407 µM. Further, the MIC in experiment [7] is 204 µM; in experiment [8], above 128 µg/mL; in [9] it was 407 µM; in experiment [10] it was 204 µM; in experiment [11], above 128 µg/mL; in experiment [12], above 128 µg/mL. In addition, the MIC is above 128 µg/mL in experiment [13]; 407 µM in experiment [14]; above 128 µg/mL in experiment [15]; above 128 µg/mL in experiment [16]; 407 µM in experiment [17]; 407 µM in [18]. Besides, the MIC was above 128 µg/mL in experiment [19], above 128 µg/mL in experiment [20], 407 µM in experiment [21] and 407 µM in experiment [22].
Consider `COC1O[C@H]2C[C@@](C)(O)[C@H](CC/C(C)=C/[C@H](O)[C@H]3OC(=O)C=C3C)[C@@]3(C)CCC[C@]1(C)[C@H]23` (some centres undefined), for which the MIC is 143 µM in [1]; 286 µM in [2]; above 128 µg/mL in [3]; 286 µM in [4]; 143 µM in experiment [5]; 286 µM in experiment [6]. Further, the minimal inhibitory concentration (MIC) in experiment [7] was 143 µM; in experiment [8] it was above 128 µg/mL; in [9], 143 µM; in [10] it was 143 µM; in experiment [11], above 128 µg/mL; in [12], 286 µM. For the same compound, the MIC in experiment [13] was above 128 µg/mL; in [14], 286 µM; in experiment [15] it was 286 µM; in [16] it was above 128 µg/mL; in experiment [17] it was above 128 µg/mL; in [18], 143 µM. Also, the MIC was 286 µM in experiment [19], above 128 µg/mL in [20], 286 µM in experiment [21] and 286 µM in experiment [22].
With `CC1=CC(=O)O[C@@H]1C/C=C(\C)CC[C@@H]1[C@@]2(C)CCC[C@@]3(C)C(O)O[C@@H](C[C@@]1(C)O)[C@H]23` (some centres undefined), the MIC in experiment [1], in experiment [2], in experiment [3], in experiment [4], in experiment [5] and in experiment [6] was above 128 µg/mL throughout. Also, the minimum inhibitory concentration (MIC) in [7], in [8], in experiment [9], in experiment [10], in [11] and in experiment [12] was above 128 µg/mL in each case. Also, the MIC in [13], in [14], in experiment [15], in experiment [16], in experiment [17] and in experiment [18] was above 128 µg/mL each time. The MIC in experiment [19], in experiment [20], in experiment [21] and in experiment [22] was above 128 µg/mL throughout.

These data come from ChEMBL document CHEMBL4610084, “Antibacterial and ATP Synthesis Modulating Compounds from Salvia tingitana” (2020).
